Source: article PMC3164867 (Journal of medicinal chemistry, 2009)
Each block holds one compound with its values, some of them ahead of it.

Columns and labels:
Solubility = assay type: physicochemical; details: preliminary evidence
[1] = tested on: Molt-4 (T-cell lymphoma) or Raji tumors (B-cell lymphoma); assay type: in vivo, nude mice
Summary of the method: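 Athymic Nu/Nu mice, 4–6 weeks old, bore sc Molt-4 or Raji (1 × 10^7 cells, right upper back) and A549 (1 × 10^6 cells, left upper back), studied at 10–15 mm. Under pentobarbital ip anesthesia, Cy5.5-conjugated test compound given iv by tail vein; serial NIRF imaging 5 min–120 h (10 nmol), 30 s exposures. Ex vivo organs and tumors at 24 h (0.25 or 1 nmol); ROI mean intensity minus heart background.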

activated α4β1 integrin = activated α4β1 integrin (Homo sapiens, UniProt P05556+P13612); assay type: cell-based; details: for potency (in words): SAR summary, Molt-4 cell adhesion
[2] = iv tail vein, nude mice with Molt-4 or Raji and A549 xenografts, NIRF imaging

activated α4β1 integrin, sequence (P13612 34-1032): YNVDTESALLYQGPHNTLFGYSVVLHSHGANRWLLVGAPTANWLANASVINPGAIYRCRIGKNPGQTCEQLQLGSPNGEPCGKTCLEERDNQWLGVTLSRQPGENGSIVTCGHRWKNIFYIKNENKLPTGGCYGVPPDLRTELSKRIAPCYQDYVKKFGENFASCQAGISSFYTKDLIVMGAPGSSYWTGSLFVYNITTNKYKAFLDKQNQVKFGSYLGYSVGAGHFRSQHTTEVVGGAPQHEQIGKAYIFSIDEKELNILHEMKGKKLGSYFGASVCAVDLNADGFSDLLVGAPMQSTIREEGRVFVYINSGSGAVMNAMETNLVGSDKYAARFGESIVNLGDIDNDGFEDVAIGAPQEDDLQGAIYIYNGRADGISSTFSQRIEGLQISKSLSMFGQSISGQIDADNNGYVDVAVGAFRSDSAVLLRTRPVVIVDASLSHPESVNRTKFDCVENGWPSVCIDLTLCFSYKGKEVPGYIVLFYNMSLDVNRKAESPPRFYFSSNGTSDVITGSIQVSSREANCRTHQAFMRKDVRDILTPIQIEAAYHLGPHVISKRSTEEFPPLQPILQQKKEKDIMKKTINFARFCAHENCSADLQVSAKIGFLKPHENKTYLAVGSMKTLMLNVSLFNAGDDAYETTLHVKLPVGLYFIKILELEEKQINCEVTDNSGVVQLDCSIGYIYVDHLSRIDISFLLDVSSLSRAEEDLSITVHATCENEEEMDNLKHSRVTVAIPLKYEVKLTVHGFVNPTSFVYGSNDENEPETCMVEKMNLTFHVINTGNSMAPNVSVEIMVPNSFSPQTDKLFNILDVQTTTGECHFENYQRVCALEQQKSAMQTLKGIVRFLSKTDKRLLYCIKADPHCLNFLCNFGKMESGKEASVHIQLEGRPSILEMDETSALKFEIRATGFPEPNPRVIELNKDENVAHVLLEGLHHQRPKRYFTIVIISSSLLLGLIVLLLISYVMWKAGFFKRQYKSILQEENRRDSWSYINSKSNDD
activated α4β1 integrin, sequence (P05556 21-798): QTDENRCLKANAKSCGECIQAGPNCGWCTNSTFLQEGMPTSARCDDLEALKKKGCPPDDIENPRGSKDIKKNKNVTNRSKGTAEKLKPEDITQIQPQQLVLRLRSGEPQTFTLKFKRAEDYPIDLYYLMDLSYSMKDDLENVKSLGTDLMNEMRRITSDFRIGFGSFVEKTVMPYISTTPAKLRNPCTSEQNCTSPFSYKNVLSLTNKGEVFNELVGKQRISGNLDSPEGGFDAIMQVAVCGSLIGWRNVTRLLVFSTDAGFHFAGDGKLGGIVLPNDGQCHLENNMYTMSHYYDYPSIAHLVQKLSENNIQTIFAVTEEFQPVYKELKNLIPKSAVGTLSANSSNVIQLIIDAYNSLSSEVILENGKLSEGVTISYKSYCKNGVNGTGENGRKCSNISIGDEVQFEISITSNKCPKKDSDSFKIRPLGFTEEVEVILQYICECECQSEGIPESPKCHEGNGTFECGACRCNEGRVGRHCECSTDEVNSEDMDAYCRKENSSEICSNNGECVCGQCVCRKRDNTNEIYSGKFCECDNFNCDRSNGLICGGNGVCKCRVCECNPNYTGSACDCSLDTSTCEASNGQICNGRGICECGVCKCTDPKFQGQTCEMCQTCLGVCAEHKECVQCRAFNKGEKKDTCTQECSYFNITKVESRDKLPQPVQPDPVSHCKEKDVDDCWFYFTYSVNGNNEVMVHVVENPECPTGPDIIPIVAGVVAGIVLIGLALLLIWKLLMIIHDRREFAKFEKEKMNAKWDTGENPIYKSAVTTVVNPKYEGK

Compound: 2-(1E,3E,5E)-5-3-(R)-1-(1-(R)-2-(R)-2-[2-(4-(benzo[d]thiazol-2-ylamino)phenyl)\acetamido]-6-(E)-3-(pyridin-3-yl)acrylamido)hexanamido)-5-carboxypentanamido)cyclohexyl)-27-carbamoyl-1,9,13,21,25,33-hexaoxo-5,17-dioxa-2,8,14,20,26,32-hexa-azaheptatriacontan-37-yl)-1,1-dimethyl-6,8-disulfonato-1H-benzo[e]indol-2(3H)-ylid-ene)penta-1,3-dienyl)-3-ethyl-1,1-di-methyl-1H-benzo[e]indolium-6,8-disulfonate [Compound 6-Cy5.5]
solubility (in words) (Solubility): improved solubility
organ signal (in words) ([1]; ex vivo NIRF of organs): low liver, muscle, lung, and spleen signal
kidney:tumor ratio (in words) ([1]; ex vivo NIRF, preliminary, compared with 1-Cy5.5): improvement in the kidney:tumor ratio
tumor uptake first observed post injection [1, 2]: 5 min
tumor uptake persisted post injection [1, 2]: up to 120 h

Compound: NC(=O)C1(NC(=O)[C@H](CCCC(=O)O)NC(=O)[C@H](CCCCNC(=O)/C=C/c2cccnc2)NC(=O)Cc2ccc(Nc3nc4ccccc4[nH]3)cc2)CCCCC1 [Compound 2, reference compound]
potency relative to bisaryl urea 1 (fold less potent) (activated α4β1 integrin; compared with 1): 10 fold

Compound: NC(=O)C1(NC(=O)[C@@H](CCCC(=O)O)NC(=O)[C@@H](CCCCNC(=O)/C=C/c2cccnc2)NC(=O)c2cccc(Nc3nc4cc(Br)ccc4[nH]3)c2)CCCCC1 [Compound 3]
IC50 (activated α4β1 integrin): 30 nM

Compound: Cc1ccc2[nH]c(Nc3ccc(C(=O)N[C@H](CCCCNC(=O)/C=C/c4cccnc4)C(=O)N[C@H](CCCC(=O)O)C(=O)NC4(C(N)=O)CCCCC4)cc3)nc2c1 [Compound 5]
IC50 (activated α4β1 integrin): 490 nM
potency (in words) (activated α4β1 integrin): mid nM potency

Compound: NC(=O)C1(NC(=O)[C@@H](CCCC(=O)O)NC(=O)[C@@H](CCCCNC(=O)/C=C/c2cccnc2)NC(=O)Cc2ccc(Nc3nc4ccccc4s3)cc2)CCCCC1 [Compound 6, (R)-5-(R)-[2-{2-[4-(Benzothiazol-2-ylamino)-phenyl]acetylamino}-6-(E)-(3-pyridin-3-yl-acryloylamino)hexanoylamino]-5-(1-carbamoylcyclo-hexylcarbamoyl)pentanoic Acid]
potency (in words) (activated α4β1 integrin): equipotent to 1

More lines, now with the values ahead:

potency (in words) (activated α4β1 integrin): low nM potency
Compound: Cc1cccc2oc(Nc3ccc(CC(=O)N[C@H](CCCCNC(=O)/C=C/c4cccnc4)C(=O)N[C@H](CCCC(=O)O)C(=O)NC4(C(N)=O)CCCCC4)cc3)nc12 [Compound 7]

potency (in words) (activated α4β1 integrin): complete loss of potency
Compound: Cc1cccc2oc(Nc3ccc(C(=O)N[C@H](CCCCNC(=O)/C=C/c4cccnc4)C(=O)N[C@H](CCCC(=O)O)C(=O)NC4(C(N)=O)CCCCC4)cc3)nc12 [Compound 9]

potency (in words) (activated α4β1 integrin): complete loss of potency
Compound: NC(=O)C1(NC(=O)[C@@H](CCCC(=O)O)NC(=O)[C@@H](CCCCNC(=O)/C=C/c2cccnc2)NC(=O)c2ccc(Nc3nc4ccccc4o3)cc2)CCCCC1 [Compound 10]

potency (in words) (activated α4β1 integrin): mid nM potency
Compound: NC(=O)C1(NC(=O)[C@@H](CCCC(=O)O)NC(=O)[C@@H](CCCCNC(=O)/C=C/c2cccnc2)NC(=O)c2ccc(Nc3nc4ccccc4s3)cc2)CCCCC1 [Compound 11]
